According to ChEMBL document CHEMBL1143764, “Cyclic and dimeric gluten peptide analogues inhibiting DQ2-mediated antigen presentation in celiac disease” (Bioorg Med Chem, 2007):
Active and inactive are the calls of the source. No cut-off for these calls is given here. *1 amine or outer side, *2 acyl side, *3 side chain or, on linkers, in order; H or OH if unused. Where a SMILES comes first, the peptide text is derived from it. Bridges are numbered along the chain shown (N, C = ends). Side-chain parts run from the residue outwards. [ ]: non-standard residue; d: D form. The star is where a group is joined. N(prolylmethyl)Phe = O=C(CN([C@@H](Cc1ccccc1)C(=O)[*:2])[*:1])[C@@H]1CCCN1[*:3]; X1 = O=C(CCCOCCOCCOCCOCCOCCC(=O)NCCOCCOCC(=O)[*:1])NCCOCCOCC(=O)[*:2]; X2 = O=C(CCOCCOCCOCCOCCOCCOCCOCCOCCOCCOCCOCCC(=O)[*:2])[*:1]; 5FAM = O=C1OC2(c3ccc(O)cc3Oc3cc(O)ccc32)c2ccc(C(=O)*)cc21; X3 = O=C(CCOCCOCCOCCOCCOCCOCCOCCC(=O)[*:2])[*:1]

How the values were obtained:
T-cell = test: Inhibition of P28 TCL2 T cell proliferation assessed as incorporation of [3H]-thymidine in presence of 10 uM antigen peptide; format: functional, cell-based; conditions: Homo sapiens
In short: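 HLA-DR3/DQ2 homozygous EBV B-lymphoblastoid cells (VAVY or CD114), fixed with 1% paraformaldehyde or 0.05% glutaraldehyde, peptide-loaded overnight at 2×10^6 cells/ml. Next day at 1×10^6/ml, duplicates, mixed with equal volume of P28 TCL2 T cells; 37°C, 5% CO2, 48 h. [3H]thymidine added, further 12–16 h, scintillation counting.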

[1] = Binding affinity to DQ2; set-up: species or system Homo sapiens
In short: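 Competition binding: 125I-labeled indicator peptide (30,000 cpm; 1–5 nM) plus graded unlabeled peptide incubated overnight with 70–200 nM DQ2 at 37°C, pH 5.2, with protease inhibitor cocktail. Bound separated from free on Sephadex G-50 spin columns; radioactivity counted; IC50 as competitor level halving indicator binding, from three 3-fold titration experiments.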

Homo sapiens = species on record: Homo sapiens; test: Binding affinity to recombinant DQ2 at pH 7.3 by fluorescent-conjugated peptide exchange assay
In short: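 Recombinant soluble DQ2 with N-terminally fused gliadin epitope, cleaved with ~2% w/w thrombin in PBS pH 7.3, 0°C, 2 h. 4.7 μM DQ2 with 0.185 μM fluorescein-labeled peptide (25:1), 37°C, 5 h, final pH 7.3. HPSEC with fluorescence (ex 495/em 520 nm); bound peptide as percent of total; mean of two experiments.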

SMILES	IC50 [1] [nM]	Activity (Homo sapiens)	Activity (T-cell)
CC(C)C[C@@H]1NC(=O)CNC(=O)CNC(=O)CNC(=O)CNC(=O)[C@H](N)CSSC[C@H](C(=O)O)NC(=O)CNC(=O)CNC(=O)[C@H](Cc2ccc(O)cc2)NC(=O)[C@@H]2CCCN2C(=O)[C@H](CC(C)C)NC(=O)[C@H](CCC(=O)O)NC(=O)[C@@H]2CCCN2C(=O)[C@H](CCC(N)=O)NC(=O)[C@@H]2CCCN2C(=O)[C@H](Cc2ccccc2)NC(=O)[C@@H]2CCCN2C(=O)[C@H](CCC(N)=O)NC1=O	3100		Dose-dependent effect
CC(=O)N[C@H]1CCCCNC(=O)CCOCCOCCOCCOCCOCCOCCOCCC(=O)NCCCC[C@@H](C(=O)N[C@@H](CCC(=O)O)C(=O)N[C@@H](CC(C)C)C(=O)N2CCC[C@H]2C(=O)N[C@@H](Cc2ccc(O)cc2)C(=O)O)NC(=O)[C@H](CCC(=O)O)NC(=O)[C@@H]2CCCN2C(=O)[C@H](Cc2ccccc2)NC(=O)[C@@H]2CCCN2C(=O)[C@H](CCC(N)=O)NC1=O (Ac-KQPFPEKELPY-OH; linker 1-7 via X3)	600		Dose-dependent effect
CC(C)C[C@H](NC(=O)c1ccc2c(c1)C(=O)OC21c2ccc(O)cc2Oc2cc(O)ccc21)C(=O)N[C@@H](CCC(=O)O)C(=O)N[C@@H](CC(C)C)C(=O)N[C@@H](CCC(N)=O)C(=O)N1CCC[C@H]1C(=O)CN[C@@H](Cc1ccccc1)C(=O)N1CCC[C@H]1C(=O)N[C@@H](CCC(=O)O)C(=O)N1CCC[C@H]1C(=O)N[C@@H](CCC(=O)O)C(=O)N[C@H]1CCCCNC(=O)COCCOCCNC(=O)CCOCCOCCOCCOCCOCCCC(=O)NCCOCCOCC(=O)NCCCC[C@@H](C(=O)N2CCC[C@H]2C(=O)N[C@@H](Cc2ccc(O)cc2)C(=O)O)NC(=O)[C@H](CCC(=O)O)NC(=O)[C@@H]2CCCN2C(=O)[C@H](CCC(=O)O)NC(=O)[C@@H]2CCCN2C(=O)[C@H](Cc2ccc(O)cc2)NC(=O)[C@@H]2CCCN2C1=O (H-[N(prolylmethyl)Phe]([Gln-Leu-Glu-Leu-5FAM])PEPEKPYPEPEKPY-OH; linker 6-13 via X1)	300	Active	Dose-dependent effect

The remaining molecules from weak to strong by IC50 [1], led by results:

IC50 [1] [nM]	Activity (Homo sapiens)	SMILES	Activity (T-cell)
4200		CC(C)C[C@@H]1NC(=O)CNC(=O)CNC(=O)CNC(=O)CNC(=O)CNC(=O)CNC(=O)[C@H](N)CSSC[C@H](C(=O)O)NC(=O)CNC(=O)CNC(=O)[C@H](Cc2ccc(O)cc2)NC(=O)[C@H]2CCCN2C(=O)[C@H](CC(C)C)NC(=O)[C@H](CCC(=O)O)NC(=O)[C@@H]2CCCN2C(=O)[C@H](CCC(N)=O)NC(=O)[C@@H]2CCCN2C(=O)[C@H](Cc2ccccc2)NC(=O)[C@@H]2CCCN2C(=O)[C@H](CCC(N)=O)NC1=O	Dose-dependent effect
2000		CC(C)C[C@@H]1NC(=O)CNC(=O)CNC(=O)[C@H](N)CSSC[C@H](C(=O)O)NC(=O)CNC(=O)CNC(=O)[C@H](Cc2ccc(O)cc2)NC(=O)[C@@H]2CCCN2C(=O)[C@H](CC(C)C)NC(=O)[C@H](CCC(=O)O)NC(=O)[C@@H]2CCCN2C(=O)[C@H](CCC(N)=O)NC(=O)[C@@H]2CCCN2C(=O)[C@H](Cc2ccccc2)NC(=O)[C@@H]2CCCN2C(=O)[C@H](CCC(N)=O)NC1=O	Dose-dependent effect
800		CC(=O)N[C@H]1CCCCNC(=O)CCOCCOCCOCCOCCOCCOCCOCCOCCOCCOCCOCCC(=O)NCCCC[C@@H](C(=O)N[C@@H](CCC(=O)O)C(=O)N[C@@H](CC(C)C)C(=O)N2CCC[C@H]2C(=O)N[C@@H](Cc2ccc(O)cc2)C(=O)O)NC(=O)[C@H](CCC(=O)O)NC(=O)[C@@H]2CCCN2C(=O)[C@H](Cc2ccccc2)NC(=O)[C@@H]2CCCN2C(=O)[C@H](CCC(N)=O)NC1=O (Ac-KQPFPEKELPY-OH; linker 1-7 via X2)	Dose-dependent effect
200	Active	CC(C)C[C@H](NC(=O)c1ccc2c(c1)C(=O)OC21c2ccc(O)cc2Oc2cc(O)ccc21)C(=O)N[C@@H](CCC(=O)O)C(=O)N[C@@H](CC(C)C)C(=O)N[C@@H](CCC(N)=O)C(=O)N1CCC[C@H]1C(=O)CN[C@@H](Cc1ccccc1)C(=O)N1CCC[C@H]1C(=O)N[C@@H](CCC(=O)O)C(=O)N1CCC[C@H]1C(=O)N[C@@H](CCC(=O)O)C(=O)N[C@H]1CCCCNC(=O)CCOCCOCCOCCOCCOCCC(=O)CNCCCC[C@@H](C(=O)N2CCC[C@H]2C(=O)N[C@@H](Cc2ccc(O)cc2)C(=O)O)NC(=O)[C@H](CCC(=O)O)NC(=O)[C@@H]2CCCN2C(=O)[C@H](CCC(=O)O)NC(=O)[C@@H]2CCCN2C(=O)[C@H](Cc2ccc(O)cc2)NC(=O)[C@@H]2CCCN2C1=O	Dose-dependent effect
